Like-named read-outs stand apart in the source and are kept apart here.
Experiments:
ZnCA = conditions: with ZnCA; ref 7 (Martin, et al); cited from earlier work
[1] = MBP hydroxyl pKa from pH-dependent optical spectra; type: physicochemical
CoCA = type: physicochemical, bovine; conditions: calculated from first addition (3.75 μM MBP) to 38 μM CoCA; thione coordinated
Procedure, shortened: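 UV-vis titration of 38 μM CoCA with MBP in 50 mM phosphate, pH 7.5. ΔA of protonated and deprotonated bands converted to concentrations using the εOH–εO− difference, then to mole fractions vs MBP added. Effective pKa calculated from the first addition (3.75 μM), […]. Shift expressed relative to the free-MBP hydroxyl pKa.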

[2] = solution of the free MBP, pH varied (UV-vis optical spectra)

Row | SMILES | Ki (ZnCA) [µM] | pKa [1] | deprotonated form present at physiological pH ([1]; expected from pKa) | pKa [1, 2] | effective pKa (CoCA)
1 | Cc1cc(=S)c(O)co1 [ATM, 5-hydroxy-2-methyl-4H-pyran-4-thione] | 650 | 8.3 | ~ 15% | ~8.3 | 7.6
2 | Cc1occc(=S)c1O [TM, 3-hydroxy-2-methyl-4H-pyran-4-thione] | 1400 | 9 | – | ~9 | 8.3
3 | Oc1coccc1=S [TPMA, 3-hydroxy-4H-pyran-4-thione] | 1100 | 9.5 | – | ~9.5 | 8.4
